Measured values from ChEMBL document CHEMBL4229411, “Senolytic activity of piperlongumine analogues: Synthesis and biological evaluation” (Bioorg Med Chem, 2018).
Each block holds one compound with its values, some of them ahead of it. Active and inactive are the calls of the source. The rule behind the calls is not given here.

Tests used:
[1] = target: T1, Oxidation resistance protein 1 (Homo sapiens) (UniProt Q8N573); test: Induction of OXR1 degradation in ionizing radiation induced human WI38 senescent cells at 5 uM after 24 hrs by Western blot analysis
T1 sequence (whole entry): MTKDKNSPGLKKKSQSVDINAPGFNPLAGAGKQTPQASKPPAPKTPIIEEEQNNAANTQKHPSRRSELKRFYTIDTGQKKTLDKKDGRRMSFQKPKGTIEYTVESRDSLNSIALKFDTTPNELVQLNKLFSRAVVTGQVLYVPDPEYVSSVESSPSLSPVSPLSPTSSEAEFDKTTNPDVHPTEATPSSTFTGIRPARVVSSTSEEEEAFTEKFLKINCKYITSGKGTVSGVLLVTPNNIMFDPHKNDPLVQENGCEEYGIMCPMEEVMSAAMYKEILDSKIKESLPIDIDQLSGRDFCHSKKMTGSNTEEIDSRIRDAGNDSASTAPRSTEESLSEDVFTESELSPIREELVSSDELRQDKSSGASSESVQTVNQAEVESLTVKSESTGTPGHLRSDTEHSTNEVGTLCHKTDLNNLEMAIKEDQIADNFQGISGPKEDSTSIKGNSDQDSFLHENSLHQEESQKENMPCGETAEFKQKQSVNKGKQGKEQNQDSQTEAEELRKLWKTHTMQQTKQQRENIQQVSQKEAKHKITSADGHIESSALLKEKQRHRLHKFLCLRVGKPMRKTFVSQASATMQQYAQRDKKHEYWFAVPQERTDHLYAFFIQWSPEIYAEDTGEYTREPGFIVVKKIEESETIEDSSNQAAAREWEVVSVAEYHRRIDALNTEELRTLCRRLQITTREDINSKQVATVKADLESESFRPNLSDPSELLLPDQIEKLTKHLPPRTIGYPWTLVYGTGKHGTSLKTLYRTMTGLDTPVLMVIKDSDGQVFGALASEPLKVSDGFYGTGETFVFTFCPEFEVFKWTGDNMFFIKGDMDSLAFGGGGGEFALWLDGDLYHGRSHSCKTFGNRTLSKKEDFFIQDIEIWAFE
Summary of the method: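 Cells were lysed in RIPA buffer with EDTA/EGTA and proteins were transferred to PVDF. Membranes were blocked in 5% nonfat milk/TBST and probed overnight at 4 °C for OXR1 and β-actin. Bands were quantified; mean ± SEM, n = 3.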

[2] = Toxicity in po dosed mouse; type: organism-based; conditions: in vivo
[3] = Selectivity index, ratio of EC50 for non-senescent human WI38 cells to EC50 for ionizing radiation induced human WI38 senescent cells; type: functional, WI-38
Summary of the method: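 Human WI-38 fibroblasts were grown in DMEM with 10% FBS and penicillin/streptomycin at 37 °C in 5% CO2. Low-passage cells (<25 passages) served as non-senescent controls. Viability was read by flow cytometry.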

WI-38 [4] = test: Senolytic activity against ionizing radiation induced human WI38 senescent cells assessed as reduction in cell viability by propidium iodide staining based flow cytometry; type: functional
Summary of the method: (§1)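 WI-38 fibroblasts were grown in DMEM/10% FBS with penicillin/streptomycin at 37 °C, 5% CO2. Low-passage cells (<25 passages) served as non-senescent controls.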

WI-38 [5] = test: Senolytic activity against non-senescent human WI38 cells assessed as reduction in cell viability by propidium iodide staining based flow cytometry; summary of the method: as §1
WI-38 [6] = test: Induction of ROS production in ionizing radiation induced human WI38 senescent cells up to 64 uM after […] by DHR123 dye based flow cytometry; type: functional, cell-based
WI-38 [7] = test: Induction of apoptosis in ionizing radiation induced human WI38 senescent cells assessed as early apoptotic cells at 10 uM after 48 hrs by Annexin V-FITC/propidium iodide staining based flow cytometry (reference value: […]); type: functional
WI-38 [8] = test: Induction of apoptosis in ionizing radiation induced human WI38 senescent cells assessed as late apoptotic cells at 10 uM after 48 hrs by Annexin V-FITC/propidium iodide staining based flow cytometry (reference value: […]); type: functional
WI-38 [9] = test: Induction of apoptosis in ionizing radiation induced human WI38 senescent cells assessed as live cells at 10 uM after 48 hrs by Annexin V-FITC/propidium iodide staining based flow cytometry (reference value: 87%); type: functional
WI-38 [10] = test: Induction of apoptosis in ionizing radiation induced human WI38 senescent cells assessed as necrotic cells at 10 uM after 48 hrs by Annexin V-FITC/propidium iodide staining based flow cytometry (reference value: […]); type: functional

Structure (SMILES): COc1cc(/C=C/C(=O)N2CCC=CC2=O)cc(OC)c1OC [PIPLARTINE]
MTD [2]: > 1000 mg/kg | Ratio EC50 [3]: 2.5 | Activity [1]: Active | EC50 (WI-38 [4]): 8 µM | EC50 (WI-38 [5]): 20.3 µM | Activity (WI-38 [6]): Active

Structure (SMILES): CC(C)[C@H](NC(=O)c1ccc2ccccc2n1)C(=O)N[C@@H](CC(=O)O)C(=O)COc1c(F)cccc1F
Activity (WI-38 [7]): 7.7% | Activity (WI-38 [8]): 8% | Activity (WI-38 [9]): 80.9% | Activity (WI-38 [10]): 3.4%

Second part, the compound after the results:

Activity [1]: Active
Structure (SMILES): C=C1CCCN(C(=O)/C=C/c2cc(OC)c(OC)c(OC)c2)C1=O

Activity [1]: Active
Structure (SMILES): C=C1CCN(C(=O)/C=C/c2cc(OC)c(OC)c(OC)c2)C1=O

Activity [1]: Active
Structure (SMILES): C=C1CCCCN(C(=O)/C=C/c2cc(OC)c(OC)c(OC)c2)C1=O
